Measured values from PMC10448436 (Journal of medicinal chemistry, 2022).

Key:
Shake-flask logD7.4 = assay type: physicochemical; settings: pH 7.4
[1] = molecular target: DOR (delta opioid receptor) (Homo sapiens, UniProt P41143); experiment: Off-target counter screen at 10 μM; assay type: binding; settings: read-out: target inhibition, DOR
5-HT1A, Alpha2C and DOR = experiment: Follow-up binding assays, selectivity towards TARP γ−8; settings: follow-up 5-HT1A
Alpha2C = molecular target: T1, Alpha2C (Homo sapiens, UniProt P18825); experiment: Off-target counter screen at 10 μM; assay type: binding; settings: read-out: target inhibition, Alpha2C
T1 sequence (P18825 1-462): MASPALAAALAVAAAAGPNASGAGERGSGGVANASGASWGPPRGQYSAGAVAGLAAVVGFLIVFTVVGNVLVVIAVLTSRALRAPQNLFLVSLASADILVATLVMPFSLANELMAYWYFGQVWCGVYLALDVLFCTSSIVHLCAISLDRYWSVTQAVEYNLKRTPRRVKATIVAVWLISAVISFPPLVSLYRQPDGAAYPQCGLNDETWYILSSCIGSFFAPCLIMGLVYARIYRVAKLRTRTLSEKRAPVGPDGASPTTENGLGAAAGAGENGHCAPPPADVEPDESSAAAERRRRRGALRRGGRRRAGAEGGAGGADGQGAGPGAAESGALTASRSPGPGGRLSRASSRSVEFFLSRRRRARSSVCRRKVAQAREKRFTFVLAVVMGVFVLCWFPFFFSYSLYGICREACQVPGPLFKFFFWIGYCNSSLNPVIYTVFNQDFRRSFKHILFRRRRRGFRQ

[2] = test system: ionotropic glutamate receptors (iGluR); experiment: Off-target counter screen at 10 μM; assay type: binding
5-HT1A = molecular target: T2, 5-HT1A (Homo sapiens, UniProt P08908); experiment: Off-target counter screen at 10 μM; assay type: binding; settings: read-out: target inhibition, 5-HT1A
T2 sequence (P08908 1-422): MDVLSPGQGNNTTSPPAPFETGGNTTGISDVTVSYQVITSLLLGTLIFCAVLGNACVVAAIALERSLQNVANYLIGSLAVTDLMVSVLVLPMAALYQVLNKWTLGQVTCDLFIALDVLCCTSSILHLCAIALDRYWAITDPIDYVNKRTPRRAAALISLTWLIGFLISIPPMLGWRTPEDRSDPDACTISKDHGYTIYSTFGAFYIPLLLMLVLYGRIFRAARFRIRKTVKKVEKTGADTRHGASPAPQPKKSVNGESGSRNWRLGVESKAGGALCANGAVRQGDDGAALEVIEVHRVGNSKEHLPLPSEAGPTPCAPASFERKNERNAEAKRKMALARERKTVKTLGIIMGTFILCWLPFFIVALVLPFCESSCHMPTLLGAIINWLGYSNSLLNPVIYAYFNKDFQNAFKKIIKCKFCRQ

TARP γ−8 [3] = molecular target: T3, TARP γ−8 (Rattus norvegicus, UniProt Q8VHW5); experiment: PET imaging in rat brain; assay type: in vivo, Sprague-Dawley rats
T3 sequence (Q8VHW5 1-421): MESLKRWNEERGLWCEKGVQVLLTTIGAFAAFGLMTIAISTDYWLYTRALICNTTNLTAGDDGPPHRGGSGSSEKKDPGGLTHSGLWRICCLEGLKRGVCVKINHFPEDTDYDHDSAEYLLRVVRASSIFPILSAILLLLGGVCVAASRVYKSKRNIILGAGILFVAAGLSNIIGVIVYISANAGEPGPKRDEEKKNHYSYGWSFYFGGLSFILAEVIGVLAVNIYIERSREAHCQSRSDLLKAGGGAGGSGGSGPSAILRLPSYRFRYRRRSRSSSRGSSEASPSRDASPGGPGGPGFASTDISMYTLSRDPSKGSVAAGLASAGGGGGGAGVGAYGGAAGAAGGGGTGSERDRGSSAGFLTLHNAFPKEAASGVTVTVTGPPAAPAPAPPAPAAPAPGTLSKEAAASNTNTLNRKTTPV
In short: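 Male Sprague-Dawley rats (210−230 g) were kept under 1–2% isoflurane. The 11C-labelled test compound was injected via tail-vein catheter (38.5 ± 2.8 MBq, 0.3 ± 0.2 nmol), followed by a dynamic 3D PET scan for 60 min, co-registered to an MR template. Decay-corrected data were expressed as SUV, and BPND maps were derived by SRTM. Mean ± SD, n = 3.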

TARP γ−8 [4] = molecular target: T3, TARP γ−8; experiment: In vitro autoradiography on rat brain sections; assay type: binding
In short: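 Frozen rat brain sections (stored −80 °C) were pre-incubated in 50 mM Tris-HCl for 20 min at ambient temperature, then incubated with the 11C-labelled test compound. For blocking, unlabelled inhibitor (1 μM) was added to the incubation solution beforehand. Sections were washed three times in ice-cold buffer, dipped 10 s in cold water, cold-air dried and exposed to imaging plates. ROI radioactivity was read as PSL/mm2.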

[5] = In vitro stability of the formulated radioligand; assay type: physicochemical
In short: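 After HPLC purification, the radiotracer fraction was collected into Tween 80 and ethanol, evaporated and redissolved in 5 mL sterile normal saline. It was then passed through a 0.22 μm filter. The formulated solution was checked for radiolysis up to 90 min.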

[6] = tracer [11C]15, pretreatment with JNJ-55511118 (1 mg/kg), rat
[7] = tracer [11C]8, blocking with 8 (1 μM)

Sequence of DOR (delta opioid receptor) (P41143 whole entry): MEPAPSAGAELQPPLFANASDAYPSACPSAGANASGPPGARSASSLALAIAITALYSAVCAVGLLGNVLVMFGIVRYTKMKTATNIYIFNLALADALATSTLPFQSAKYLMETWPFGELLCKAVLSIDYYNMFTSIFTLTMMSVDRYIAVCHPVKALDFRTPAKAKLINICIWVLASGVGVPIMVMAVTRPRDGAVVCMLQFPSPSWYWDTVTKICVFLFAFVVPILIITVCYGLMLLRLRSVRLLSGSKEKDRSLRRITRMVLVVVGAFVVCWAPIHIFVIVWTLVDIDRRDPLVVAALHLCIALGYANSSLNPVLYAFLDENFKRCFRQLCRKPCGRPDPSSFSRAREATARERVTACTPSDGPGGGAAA

Compound: Cc1ccc2nc(C3CCC3)n(-c3ccc4[nH]c(=O)sc4c3)c2n1 [Compound 8, 6-(2-Cyclobutyl-5-methyl-3H-imidazo[4,5-b]pyridin-3-yl)benzo[d]thiazol-2(3H)-one]
- logD (Shake-flask logD7.4): 2.3 ± 0.06

Compound: Cc1ccc2nc(C3CCC3)n(-c3ccc4[nH]ncc4c3)c2n1 [Compound 15, 2-Cyclobutyl-3-(1H-indazol-5-yl)-5-methyl-3H-imidazo[4,5-b]pyridine]
- inhibition at 10 µM [1]: > 50%
- selectivity towards TARP γ−8 among any other tested CNS targets (5-HT1A, Alpha2C and DOR): greater than 750 fold
- logD (Shake-flask logD7.4): 2.5 ± 0.01
- inhibition at 10 µM (Alpha2C): > 50%
- interaction with related iGlu receptor family [2]: no substantial interaction
- inhibition at 10 µM (5-HT1A): > 50%

Compound: O=c1[nH]c2ccc(-c3c(Cl)cccc3OC(F)(F)F)cc2[nH]1 [JNJ-55511118, reference compound]
- reduction of BPND values (TARP γ−8 [3]; [6]): 66–81%
- reduction of radioactivity uptake in hippocampus based on AUC (TARP γ−8 [3]; [6]): 35–47%
- reduction of uptake in hippocampus (TARP γ−8 [4]; tracer [11C]15, blocking with JNJ-55511118 (1 μM)): 77%

Compound: [11CH3]c1ccc2nc(C3CCC3)n(-c3ccc4[nH]c(=O)sc4c3)c2n1 [[^11C]8, 6-(2-cyclobutyl-5-[^11C]methyl-3H-imidazo[4,5-b]pyridin-3-yl)benzo[d]thiazol-2(3H)-one]
- radiolysis in the formulated solution ([5]; up to 90 min): no radiolysis was observed
- in vitro stability ([5]; up to 90 min after formulation): > 95%
- maximum SUV in the brain (TARP γ−8 [3]; at 2.5 min, baseline, rat): 0.4
- blood brain barrier penetration (TARP γ−8 [3]; rat PET, baseline): failed to penetrate the blood brain barrier
- change of bound radioactivity in cerebellum (reference region) (TARP γ−8 [4]; [7]): no notable change
- reduction of bound radioactivity in hippocampus (TARP γ−8 [4]; [7]): 83%
